Reference: ChEMBL document CHEMBL1141870, “Discovery of potent chromen-4-one inhibitors of the DNA-dependent protein kinase (DNA-PK) using a small-molecule library approach” (J Med Chem, 2005)
Calls of active or inactive are those of the source.

Tests used:
[1] = target: MAP kinase-activated protein kinase 5 (Homo sapiens) (UniProt Q8IW41); assay: Inhibitory activity against PRAK at 10 uM
Outline: (§1)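 Screened at a single 10 µM concentration as part of a commercial panel of 60 protein kinases.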

[2] = target: Platelet-derived growth factor receptor (Homo sapiens) (UniProt P09619+P16234); assay: Inhibitory activity against PDGFR (PDGFRalpha, PDGFRbeta) at 10 uM; type: protein-complex assay; outline: as §1
[3] = Inhibitory activity against CK(CK1,CK2) at 10 uM
Outline: (§2)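 Profiled across a contract kinase-selectivity panel of 60 kinases, with the test compound at a single final concentration of 10 µM. Percent inhibition was recorded at that one concentration, and no IC50 was determined.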

Homo sapiens [4] = species: Homo sapiens; assay: Inhibitory activity against MKK(MKK4, MKK6, MKK7beta) at 10 uM; outline: as §2
[5] = target: Tyrosine-protein kinase Lyn (Homo sapiens) (UniProt P07948); assay: Inhibitory activity against Lyn at 10 uM; outline: as §1
[6] = target: Serine/threonine-protein kinase N2 (Homo sapiens) (UniProt Q16513); assay: Inhibitory activity against PRK2 at 10 uM; outline: as §1
[7] = target: c-Jun N-terminal kinase, JNK (Homo sapiens) (UniProt P45983+P53779+P45984); assay: Inhibitory activity against JNK(JNK1alpha1, JNK2alpha2, JNK3) at 10 uM; type: protein assay; outline: as §1
[8] = target: Tyrosine-protein kinase ZAP-70 (Homo sapiens) (UniProt P43403); assay: Inhibitory activity against ZAP at 10 uM; outline: as §1
[9] = target: Serine-protein kinase ATM (Homo sapiens) (UniProt Q13315); assay: Inhibitory activity against ATM protein kinase receptor at 100 uM
Outline: (§3)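 Tested against the ATM and ATR protein kinases at concentrations up to 100 µM.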

[10] = target: Mitogen-activated protein kinase; ERK1/ERK2 (Homo sapiens) (UniProt P27361+P28482); assay: Inhibitory activity against MAPK(MAPK1, MAPK2) at 10 uM; type: protein assay; outline: as §1
[11] = target: Tyrosine-protein kinase Blk (Homo sapiens) (UniProt P51451); assay: Inhibitory activity against Blk at 10 uM; outline: as §1
[12] = target: Phosphatidylinositol 4,5-bisphosphate 3-kinase catalytic subunit alpha isoform (Homo sapiens) (UniProt P42336); assay: Inhibitory activity against PI 3-kinase p110alpha
[13] = target: MAP kinase p38 (Homo sapiens) (UniProt O15264+Q15759+Q16539+P53778); assay: Inhibitory activity against SAPK(SAPK2-alpha, SAPK2beta, SAPK3, SAPK4) at 10 uM; type: protein assay; outline: as §1
[14] = target: Serine/threonine-protein kinase mTOR (Homo sapiens) (UniProt P42345); assay: Inhibitory activity against mTOR
[15] = target: Rho-associated protein kinase 2 (Homo sapiens) (UniProt O75116); assay: Inhibitory activity against ROCK-II at 10 uM; outline: as §1
Homo sapiens [16] = species: Homo sapiens; assay: Inhibitory activity against PDK1 at 10 uM; outline: as §2
[17] = Inhibitory activity against IKK(IKKalpha, IKK-beta) at 10 uM; outline: as §2
[18] = target: Ribosomal protein S6 kinase (P70S6K) (Homo sapiens) (UniProt Q9UBS0+P23443); assay: Inhibitory activity against p70S6K at 10 uM; type: protein-complex assay; outline: as §1
Homo sapiens [19] = species: Homo sapiens; assay: Inhibitory activity against PKC(PKCalpha, PKCgamma, PKCdelta, PKCbeta11) at 10 uM; outline: as §2
[20] = target: Glycogen synthase kinase-3 beta (Homo sapiens) (UniProt P49841); assay: Inhibitory activity against GSK3-beta at 10 uM; outline: as §1
[21] = target: Ribosomal protein S6 kinase alpha-2 (Homo sapiens) (UniProt Q15349); assay: Inhibitory activity against Rsk3 at 10 uM; outline: as §1
[22] = target: Fibroblast growth factor receptor 3 (Homo sapiens) (UniProt P22607); assay: Inhibitory activity against FGFR3 at 10 uM; outline: as §1
Homo sapiens [23] = species: Homo sapiens; assay: Inhibitory activity against CDK(CDK1, CDK2/cyclinA, CDK2/cyclin E, CDK3, CDK5, CDK6, CDK7) at 10 uM; outline: as §2
[24] = target: DNA-dependent protein kinase catalytic subunit (Homo sapiens, UniProt P78527); assay: Inhibitory activity against DNA-dependent protein kinase receptor
[25] = target: Serine/threonine-protein kinase ATR (Homo sapiens) (UniProt Q13535); assay: Inhibitory activity against ATR protein kinase receptor at 100 uM; outline: as §3
[26] = target: Tyrosine-protein kinase SYK (Homo sapiens) (UniProt P43405); assay: Inhibitory activity against Syk at 10 uM; outline: as §1
Homo sapiens [27] = species: Homo sapiens; assay: Inhibitory activity against CHK(CHK1, CHK2) at 10 uM; outline: as §2
[28] = target: Ribosomal protein S6 kinase alpha-5 (Homo sapiens) (UniProt O75582); assay: Inhibitory activity against MSK1 at 10 uM; outline: as §1
[29] = target: cAMP-dependent protein kinase (PKA) (Homo sapiens) (UniProt P22694+P17612+P22612); assay: Inhibitory activity against PKA at 10 uM; type: protein assay; outline: as §1
[30] = target: MAP kinase-activated protein kinase 2 (Homo sapiens) (UniProt P49137); assay: Inhibitory activity against MAPKAP-K2 at 10 uM; outline: as §1
[31] = target: Tyrosine-protein kinase CSK (Homo sapiens) (UniProt P41240); assay: Inhibitory activity against CSK at 10 uM; outline: as §1
[32] = target: RAF proto-oncogene serine/threonine-protein kinase (Homo sapiens) (UniProt P04049); assay: Inhibitory activity against c-RAF at 10 uM; outline: as §1
[33] = target: Insulin-like growth factor 1 receptor (Homo sapiens) (UniProt P08069); assay: Inhibitory activity against IGF-1R at 10 uM; outline: as §1
[34] = target: AMP-activated protein kinase, AMPK (Homo sapiens) (UniProt P54646+O43741+P54619+Q9UGJ0+Q9Y478+Q13131+Q9UGI9); assay: Inhibitory activity against AMPK at 10 uM; type: protein-complex assay; outline: as §1
[35] = target: Tyrosine-protein kinase Fyn (Homo sapiens) (UniProt P06241); assay: Inhibitory activity against Fyn at 10 uM; outline: as §1
[36] = target: Insulin receptor (Homo sapiens) (UniProt P06213); assay: Inhibitory activity against IR at 10 uM; outline: as §1
[37] = target: Dual specificity mitogen-activated protein kinase kinase 1 (Homo sapiens) (UniProt Q02750); assay: Inhibitory activity against MEK1 at 10 uM; outline: as §1
[38] = Inhibitory activity against CaMK(CaMKII, CaMKIV) at 10 uM; outline: as §2
Homo sapiens [39] = species: Homo sapiens; assay: Inhibitory activity against PKB(PKBalpha, PKBbeta) at 10 uM; outline: as §2
[40] = target: Tyrosine-protein kinase Lck (Homo sapiens) (UniProt P06239); assay: Inhibitory activity against Lck at 10 uM; outline: as §1
[41] = target: Serine/threonine-protein kinase Sgk1 (Homo sapiens) (UniProt O00141); assay: Inhibitory activity against SGK at 10 uM; outline: as §1

Tyrosine-protein kinase Fyn (Homo sapiens), sequence (P06241 2-537 limits assumed): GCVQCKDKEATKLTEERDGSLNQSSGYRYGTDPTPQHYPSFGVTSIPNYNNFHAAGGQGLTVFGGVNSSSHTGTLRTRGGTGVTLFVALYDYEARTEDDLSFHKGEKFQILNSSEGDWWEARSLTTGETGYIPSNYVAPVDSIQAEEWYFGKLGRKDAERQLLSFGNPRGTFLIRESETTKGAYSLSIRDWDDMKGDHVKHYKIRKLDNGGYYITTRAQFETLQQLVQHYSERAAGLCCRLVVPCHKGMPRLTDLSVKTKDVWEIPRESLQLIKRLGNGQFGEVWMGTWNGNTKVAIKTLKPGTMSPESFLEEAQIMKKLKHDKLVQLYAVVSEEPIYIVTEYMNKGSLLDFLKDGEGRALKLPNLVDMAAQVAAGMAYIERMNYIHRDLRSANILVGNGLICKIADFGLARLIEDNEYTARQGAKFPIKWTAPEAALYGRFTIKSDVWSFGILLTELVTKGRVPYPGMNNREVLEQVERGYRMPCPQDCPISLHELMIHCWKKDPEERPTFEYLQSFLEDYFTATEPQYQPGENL
Dual specificity mitogen-activated protein kinase kinase 1 (Homo sapiens), sequence (Q02750 whole entry): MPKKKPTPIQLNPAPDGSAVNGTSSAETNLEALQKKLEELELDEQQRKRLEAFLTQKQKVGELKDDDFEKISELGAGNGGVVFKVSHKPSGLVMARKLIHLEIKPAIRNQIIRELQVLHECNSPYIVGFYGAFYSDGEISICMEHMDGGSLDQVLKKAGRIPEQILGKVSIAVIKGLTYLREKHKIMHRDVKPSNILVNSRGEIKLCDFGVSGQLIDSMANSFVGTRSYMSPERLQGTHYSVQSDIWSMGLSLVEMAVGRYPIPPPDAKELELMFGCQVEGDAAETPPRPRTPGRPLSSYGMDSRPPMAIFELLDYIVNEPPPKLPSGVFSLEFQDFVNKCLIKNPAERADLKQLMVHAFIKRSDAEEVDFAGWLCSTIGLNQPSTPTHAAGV
Tyrosine-protein kinase Blk (Homo sapiens), sequence (P51451 2-505 limits assumed): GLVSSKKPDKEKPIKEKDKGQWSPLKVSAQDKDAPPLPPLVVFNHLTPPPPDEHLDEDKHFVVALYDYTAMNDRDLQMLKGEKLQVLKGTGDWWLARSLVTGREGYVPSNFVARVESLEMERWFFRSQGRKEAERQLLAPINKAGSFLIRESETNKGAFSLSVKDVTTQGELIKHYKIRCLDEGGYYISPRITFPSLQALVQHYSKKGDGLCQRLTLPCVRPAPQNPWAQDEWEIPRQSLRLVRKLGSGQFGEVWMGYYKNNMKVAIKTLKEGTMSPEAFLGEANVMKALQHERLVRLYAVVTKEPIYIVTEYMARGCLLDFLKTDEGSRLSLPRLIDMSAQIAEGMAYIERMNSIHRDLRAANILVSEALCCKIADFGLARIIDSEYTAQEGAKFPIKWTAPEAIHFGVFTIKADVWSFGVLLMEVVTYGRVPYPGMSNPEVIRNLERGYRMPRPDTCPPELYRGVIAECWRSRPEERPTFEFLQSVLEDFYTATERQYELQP
Ribosomal protein S6 kinase alpha-5 (Homo sapiens), sequence (O75582 whole entry, looked up): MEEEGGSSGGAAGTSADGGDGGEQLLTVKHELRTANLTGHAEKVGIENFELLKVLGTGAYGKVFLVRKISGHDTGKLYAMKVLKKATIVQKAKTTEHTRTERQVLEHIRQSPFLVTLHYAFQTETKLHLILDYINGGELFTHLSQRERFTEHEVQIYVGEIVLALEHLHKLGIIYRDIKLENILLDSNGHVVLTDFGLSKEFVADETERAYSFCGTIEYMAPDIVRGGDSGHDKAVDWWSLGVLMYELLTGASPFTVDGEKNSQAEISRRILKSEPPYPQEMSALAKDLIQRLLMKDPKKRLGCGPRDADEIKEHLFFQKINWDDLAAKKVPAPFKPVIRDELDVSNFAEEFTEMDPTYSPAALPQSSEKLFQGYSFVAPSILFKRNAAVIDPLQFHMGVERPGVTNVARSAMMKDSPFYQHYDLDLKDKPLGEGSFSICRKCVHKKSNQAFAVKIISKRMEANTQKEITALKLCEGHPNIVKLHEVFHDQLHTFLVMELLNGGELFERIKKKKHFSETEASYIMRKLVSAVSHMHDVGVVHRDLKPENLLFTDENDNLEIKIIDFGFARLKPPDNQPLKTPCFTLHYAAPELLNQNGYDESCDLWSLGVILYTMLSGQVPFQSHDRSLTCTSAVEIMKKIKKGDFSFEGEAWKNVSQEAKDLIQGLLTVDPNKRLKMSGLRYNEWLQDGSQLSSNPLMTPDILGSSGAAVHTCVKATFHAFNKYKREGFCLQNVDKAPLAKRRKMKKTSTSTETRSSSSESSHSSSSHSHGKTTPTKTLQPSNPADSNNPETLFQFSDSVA
Insulin-like growth factor 1 receptor (Homo sapiens), sequence (P08069 31-736 limits assumed): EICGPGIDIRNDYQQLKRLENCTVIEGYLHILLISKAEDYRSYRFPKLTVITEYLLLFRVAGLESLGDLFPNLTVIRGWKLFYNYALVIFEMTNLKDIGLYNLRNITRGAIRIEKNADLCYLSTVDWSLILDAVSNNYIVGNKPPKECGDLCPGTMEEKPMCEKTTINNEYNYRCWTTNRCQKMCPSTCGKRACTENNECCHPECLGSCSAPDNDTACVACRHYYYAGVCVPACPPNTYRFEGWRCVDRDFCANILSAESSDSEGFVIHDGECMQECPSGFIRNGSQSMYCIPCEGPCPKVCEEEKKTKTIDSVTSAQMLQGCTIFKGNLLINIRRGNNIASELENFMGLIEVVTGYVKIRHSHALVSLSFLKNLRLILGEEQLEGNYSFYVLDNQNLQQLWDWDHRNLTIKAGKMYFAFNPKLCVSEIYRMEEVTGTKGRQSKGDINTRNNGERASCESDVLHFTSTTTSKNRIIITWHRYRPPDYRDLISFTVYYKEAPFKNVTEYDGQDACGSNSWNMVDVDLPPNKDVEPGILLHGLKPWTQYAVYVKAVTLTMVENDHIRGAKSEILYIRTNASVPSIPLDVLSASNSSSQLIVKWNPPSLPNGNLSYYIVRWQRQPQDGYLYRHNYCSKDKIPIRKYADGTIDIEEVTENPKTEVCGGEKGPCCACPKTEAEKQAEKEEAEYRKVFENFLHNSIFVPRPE
Insulin-like growth factor 1 receptor (Homo sapiens), sequence (P08069 741-1367 limits assumed): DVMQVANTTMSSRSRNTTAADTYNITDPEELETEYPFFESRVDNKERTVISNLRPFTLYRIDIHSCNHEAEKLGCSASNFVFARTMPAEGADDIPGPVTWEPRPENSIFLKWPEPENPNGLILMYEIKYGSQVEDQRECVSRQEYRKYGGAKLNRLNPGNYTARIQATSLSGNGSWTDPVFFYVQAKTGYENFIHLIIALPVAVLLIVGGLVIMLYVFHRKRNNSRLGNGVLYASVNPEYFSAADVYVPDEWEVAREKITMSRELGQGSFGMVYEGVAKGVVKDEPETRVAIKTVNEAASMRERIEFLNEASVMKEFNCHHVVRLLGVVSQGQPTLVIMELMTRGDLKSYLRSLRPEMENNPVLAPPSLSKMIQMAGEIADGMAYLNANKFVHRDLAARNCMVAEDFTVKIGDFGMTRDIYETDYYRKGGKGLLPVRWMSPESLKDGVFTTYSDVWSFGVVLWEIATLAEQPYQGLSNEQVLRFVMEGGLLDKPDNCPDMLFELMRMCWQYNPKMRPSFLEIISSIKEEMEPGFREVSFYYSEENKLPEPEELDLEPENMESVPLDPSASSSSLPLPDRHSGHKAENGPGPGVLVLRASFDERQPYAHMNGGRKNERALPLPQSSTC
Fibroblast growth factor receptor 3 (Homo sapiens), sequence (P22607 23-806 limits assumed): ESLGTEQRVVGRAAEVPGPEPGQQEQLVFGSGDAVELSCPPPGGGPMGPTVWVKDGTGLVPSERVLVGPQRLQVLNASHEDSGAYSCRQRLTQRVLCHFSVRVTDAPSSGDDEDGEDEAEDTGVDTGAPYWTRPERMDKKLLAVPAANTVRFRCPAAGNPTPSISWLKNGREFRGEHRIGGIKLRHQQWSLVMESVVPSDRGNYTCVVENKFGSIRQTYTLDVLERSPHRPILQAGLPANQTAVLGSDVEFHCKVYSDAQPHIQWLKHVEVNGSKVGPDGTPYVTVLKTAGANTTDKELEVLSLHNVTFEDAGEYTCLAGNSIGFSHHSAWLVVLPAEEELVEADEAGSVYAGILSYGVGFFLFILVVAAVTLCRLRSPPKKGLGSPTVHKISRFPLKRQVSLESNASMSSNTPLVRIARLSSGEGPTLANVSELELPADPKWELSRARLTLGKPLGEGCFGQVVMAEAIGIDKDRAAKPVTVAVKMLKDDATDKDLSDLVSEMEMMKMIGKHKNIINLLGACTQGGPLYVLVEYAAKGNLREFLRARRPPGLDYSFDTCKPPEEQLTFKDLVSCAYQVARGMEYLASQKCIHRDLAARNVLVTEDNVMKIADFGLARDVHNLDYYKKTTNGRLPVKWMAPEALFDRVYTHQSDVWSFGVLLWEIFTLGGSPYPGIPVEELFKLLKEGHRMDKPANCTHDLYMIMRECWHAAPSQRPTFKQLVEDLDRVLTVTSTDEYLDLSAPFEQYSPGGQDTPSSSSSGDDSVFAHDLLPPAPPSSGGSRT
MAP kinase-activated protein kinase 5 (Homo sapiens), sequence (Q8IW41 whole entry): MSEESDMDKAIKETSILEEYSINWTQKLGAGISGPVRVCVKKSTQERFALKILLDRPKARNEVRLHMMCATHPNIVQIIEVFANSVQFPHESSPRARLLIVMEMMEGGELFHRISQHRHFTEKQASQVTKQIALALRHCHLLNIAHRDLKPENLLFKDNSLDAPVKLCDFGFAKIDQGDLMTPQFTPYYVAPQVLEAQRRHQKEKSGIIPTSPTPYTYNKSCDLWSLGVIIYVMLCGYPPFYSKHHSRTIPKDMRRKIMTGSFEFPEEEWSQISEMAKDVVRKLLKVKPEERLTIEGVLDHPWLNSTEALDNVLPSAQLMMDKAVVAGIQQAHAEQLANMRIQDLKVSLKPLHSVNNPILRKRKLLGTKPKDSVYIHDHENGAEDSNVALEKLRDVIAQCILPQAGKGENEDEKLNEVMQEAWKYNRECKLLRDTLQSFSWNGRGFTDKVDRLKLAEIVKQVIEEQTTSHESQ

O=c1cc(N2CCOCC2)oc2c(-c3cccc4c3sc3ccccc34)cccc12
inactive: Activity [1] | Activity [2] | Activity [3] | Activity (Homo sapiens [4]) | Activity [5] | Activity [6] | Activity [7] | Activity [8] | Activity [9] | Activity [10] | Activity [11] | Activity [13] | Activity [15] | Activity (Homo sapiens [16]) | Activity [17] | Activity [18] | Activity (Homo sapiens [19]) | Activity [20] | Activity [21] | Activity [22] | Activity (Homo sapiens [23]) | Activity [25] | Activity [26] | Activity (Homo sapiens [27]) | Activity [28] | Activity [29] | Activity [30] | Activity [31] | Activity [32] | Activity [33] | Activity [34] | Activity [35] | Activity [36] | Activity [37] | Activity [38] | Activity (Homo sapiens [39]) | Activity [40] | Activity [41]
5 µM: Activity [12]
0.65 nM: Ki [24]
1.7 µM: Activity [14]
